Experimental data: ChEMBL document CHEMBL4196059, “Design, synthesis, and biological evaluation of stable β6.3-Helices: Discovery of non-hemolytic antibacterial peptides” (Eur J Med Chem, 2018)
Activity calls are given as the source filed them. The calls are words filed in the database; no cut-off is given here.

How the values were obtained:
Lipid bilayer = assay: Induction of pore formation in POPC vesicles at 20 uM after 3 hrs by carboxyfluorescein dye leakage assay; details: in the assay text read “after 3 mins” for “after 3 hrs”
How it was run: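 POPC or DOPC liposomes were hydrated in 10 mM HEPES, 100 mM KCl, pH 7.4, containing 50 mM carboxyfluorescein. Size was checked by dynamic light scattering, and vesicles were used at 2.2×10^10 per mL. Peptide at 20 μM was equilibrated with vesicles for 3 min, and dye leakage was measured.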

[1] = Hemolytic activity against human RBC at 1.56 uM after 1 hr by Drabkin's assay relative to control; assay type: ADME, cell-based, Erythrocyte; details: human red blood cells (erythrocytes), read-out: Activity
Candida albicans = assay: Growth inhibition of Candida albicans ATCC 90028 at 32 ug/ml after 24 hrs by OD530 light-scattering microspectrophotometric method; details: ATCC 90028, 24 h, read-out: GI
[2] = Hemolytic activity against human RBC at 3.125 uM after 1 hr by Drabkin's assay relative to control; assay type: ADME, cell-based, Erythrocyte; details: human red blood cells (erythrocytes), read-out: Activity
[3] = Hemolytic activity against human RBC at 0.39 uM after 1 hr by Drabkin's assay relative to control; assay type: ADME, cell-based, Erythrocyte; details: human red blood cells (erythrocytes), read-out: Activity
[4] = Hemolytic activity against human RBC at 50 uM after 1 hr by Drabkin's assay relative to control; assay type: ADME, cell-based, Erythrocyte; details: human red blood cells (erythrocytes), read-out: Activity
Cryptococcus neoformans = assay: Growth inhibition of Cryptococcus neoformans H99 ATCC 208821 at 32 ug/ml after 24 hrs by resazurin dye-based microspectrophotometric assay; assay type: functional; details: var. grubii H99 ATCC 208821, 24 h, read-out: GI
How it was run: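 Yeasts were grown 3 days on YPD agar at 30 °C, suspended from five colonies and diluted in YNB broth to a final 2.5×10^3 CFU/mL. Compound at a final 32 μg/mL; incubated 24 h at 35 °C without shaking. C. albicans was read at OD530. C. neoformans was read as OD600–570 after resazurin (0.001% final) and a further 2 h at 35 °C. Fluconazole was the standard.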

Escherichia coli = assay: Growth inhibition of Escherichia coli ATCC 25922 at 32 ug/ml after 18 hrs; assay type: functional; details: ATCC 25922, 18 h, read-out: GI
How it was run: (§1)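 Mid-log cultures were prepared as above and seeded at 5×10^5 CFU/mL with compound at a final 32 μg/mL, then held static at 37 °C for 18 h. Growth was read as OD600. Percent inhibition was calculated against media-only and bacteria-only controls on the same plate.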

Staphylococcus aureus = assay: Growth inhibition of methicillin-resistant Staphylococcus aureus ATCC 43300 at 32 ug/ml after 18 hrs; assay type: functional; details: ATCC 43300, 18 h, read-out: GI
How it was run: (§2)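 Mid-log cultures in cation-adjusted Mueller Hinton broth were added at 5×10^5 CFU/mL to wells at a final compound concentration of 32 μg/mL. Plates stood at 37 °C for 18 h. Growth was read by OD600, and % inhibition was computed against media-only and untreated-bacteria controls.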

Erythrocyte = assay: Hemolytic activity against human RBC after 1 hr by Drabkin's assay; assay type: ADME, cell-based
[5] = Hemolytic activity against human RBC at 12.5 uM after 1 hr by Drabkin's assay relative to control; assay type: ADME, cell-based, Erythrocyte; details: human red blood cells (erythrocytes), read-out: Activity
Klebsiella pneumoniae = assay: Growth inhibition of multidrug-resistant Klebsiella pneumoniae ATCC 700603 at 32 ug/ml after 18 hrs; assay type: functional; details: ATCC 700603, 18 h, read-out: GI; how it was run: as §2
[6] = Hemolytic activity against human RBC at 100 uM after 1 hr by Drabkin's assay relative to control; assay type: ADME, cell-based, Erythrocyte; details: human red blood cells (erythrocytes), read-out: Activity
Acinetobacter baumannii = assay: Growth inhibition of Acinetobacter baumannii ATCC 19606 at 32 ug/ml after 18 hrs; assay type: functional; details: ATCC 19606 = CIP 70.34 = JCM 6841, 18 h, read-out: GI; how it was run: as §1
[7] = Hemolytic activity against human RBC at 0.78 uM after 1 hr by Drabkin's assay relative to control; assay type: ADME, cell-based, Erythrocyte; details: human red blood cells (erythrocytes), read-out: Activity
[8] = Hemolytic activity against human RBC at 25 uM after 1 hr by Drabkin's assay relative to control; assay type: ADME, cell-based, Erythrocyte; details: human red blood cells (erythrocytes), read-out: Activity
[9] = Hemolytic activity against human RBC at 6.25 uM after 1 hr by Drabkin's assay relative to control; assay type: ADME, cell-based, Erythrocyte; details: human red blood cells (erythrocytes), read-out: Activity
Pseudomonas aeruginosa = assay: Growth inhibition of Pseudomonas aeruginosa ATCC 27853 at 32 ug/ml after 18 hrs; assay type: functional; details: ATCC 27853, 18 h, read-out: GI; how it was run: as §1

Compound	Activity (Lipid bilayer)	hemolysis at 1 h, 1.56 µM [1] [%]	inhibition of growth at 32 µg/mL (Candida albicans) [%]	hemolysis at 1 h, 3.125 µM [2] [%]	hemolysis at 1 h, 0.39 µM [3] [%]	hemolysis at 1 h, 50 µM [4] [%]	inhibition of growth at 32 µg/mL (Cryptococcus neoformans) [%]	inhibition of growth at 32 µg/mL (Escherichia coli) [%]	inhibition of growth at 32 µg/mL (Staphylococcus aureus) [%]	Activity (Erythrocyte)	hemolysis at 1 h, 12.5 µM [5] [%]	inhibition of growth at 32 µg/mL (Klebsiella pneumoniae) [%]	hemolysis at 1 h, 100 µM [6] [%]	inhibition of growth at 32 µg/mL (Acinetobacter baumannii) [%]	hemolysis at 1 h, 0.78 µM [7] [%]	hemolysis at 1 h, 25 µM [8] [%]	hemolysis at 1 h, 6.25 µM [9] [%]	inhibition of growth at 32 µg/mL (Pseudomonas aeruginosa) [%]
O=C(O)[C@@H]1CCCN1C(=O)N1CCCN1C(=O)[C@@H]1CCCN1C(=O)N1CCCN1C(=O)[C@@H]1CCCN1C(=O)N1CCCN1C(=O)[C@@H]1CCCN1C(=O)N1CCCN1C(=O)[C@@H]1CCCN1C(=O)N1CCCN1C(=O)[C@@H]1CCCN1C(=O)N1CCCN1C(=O)[C@@H]1CCCN1C(=O)N1CCCN1C(=O)[C@@H]1CCCN1C(=O)N1CCCN1C(=O)OCc1ccccc1	inactive	-0.452	2.73	0.271	-0.271	-0.361	-1.86	4.92	1.14	Dose-dependent effect	0.181	4.92	-0.271	4.46	-0.181	-0.181	-0.09	-9.17
CC(C)(C)OC(=O)[C@@H]1CCCN1C(=O)N1CCCN1C(=O)[C@@H]1CCCN1C(=O)N1CCCN1C(=O)[C@@H]1CCCN1C(=O)N1CCCN1C(=O)[C@@H]1CCCN1C(=O)N1CCCN1C(=O)[C@@H]1CCCN1C(=O)N1CCCN1C(=O)[C@@H]1CCCN1C(=O)N1CCCN1C(=O)[C@@H]1CCCN1C(=O)N1CCCN1C(=O)[C@@H]1CCCN1C(=O)N1CCCN1 [listing 1 of 2 here]	inactive	–	–	–	–	–	–	–	–	–	–	–	–	–	–	–	–	–
CC(C)(C)OC(=O)[C@@H]1CCCN1C(=O)N1CCCN1C(=O)[C@@H]1CCCN1C(=O)N1CCCN1C(=O)[C@@H]1CCCN1C(=O)N1CCCN1C(=O)[C@@H]1CCCN1C(=O)N1CCCN1	inactive	–	4.64	–	–	–	-4.84	4.06	5.04	Dose-dependent effect	–	4.07	–	-8.79	–	–	–	4.45
O=C([C@@H]1CCCN1C(=O)N1CCCN1C(=O)[C@@H]1CCCN1C(=O)N1CCCN1C(=O)[C@@H]1CCCN1C(=O)N1CCCN1C(=O)[C@@H]1CCCN1C(=O)N1CCCN1C(=O)[C@@H]1CCCN1C(=O)N1CCCN1C(=O)[C@@H]1CCCN1C(=O)N1CCCN1C(=O)[C@@H]1CCCN1C(=O)N1CCCN1C(=O)[C@@H]1CCCN1)N1CCCN1	–	–	2.38	–	–	–	-2.7	1.9	22.8	–	–	1.9	–	-4.27	–	–	–	-6.95
O=C(OCc1ccccc1)N1CCCN1C(=O)[C@@H]1CCCN1C(=O)N1CCCN1C(=O)[C@@H]1CCCN1C(=O)N1CCCN1C(=O)[C@@H]1CCCN1C(=O)N1CCCN1C(=O)[C@@H]1CCCN1C(=O)N1CCCN1C(=O)[C@@H]1CCCN1C(=O)N1CCCN1C(=O)[C@@H]1CCCN1C(=O)N1CCCN1C(=O)[C@@H]1CCCN1C(=O)N1CCCN1C(=O)[C@@H]1CCCN1	inactive	–	4.07	–	–	–	0.967	14.8	28.6	–	–	14.8	–	38.4	–	–	–	-2.53
CC(C)(C)OC(=O)[C@@H]1CCCN1C(=O)N1CCCN1C(=O)[C@@H]1CCCN1C(=O)N1CCCN1C(=O)[C@@H]1CCCN1C(=O)N1CCCN1C(=O)[C@@H]1CCCN1C(=O)N1CCCN1C(=O)[C@@H]1CCCN1C(=O)N1CCCN1C(=O)[C@@H]1CCCN1C(=O)N1CCCN1C(=O)[C@@H]1CCCN1C(=O)N1CCCN1C(=O)[C@@H]1CCCN1C(=O)N1CCCN1 [listing 2 of 2 here]	–	–	2.92	–	–	–	-3.43	5.27	20.7	–	–	5.27	–	17.8	–	–	–	-8.18
CC(C)(C)OC(=O)[C@@H]1CCCN1C(=O)N1CCCN1C(=O)[C@@H]1CCCN1C(=O)N1CCCN1C(=O)[C@@H]1CCCN1C(=O)N1CCCN1C(=O)[C@@H]1CCCN1C(=O)N1CCCN1C(=O)[C@@H]1CCCN1C(=O)N1CCCN1C(=O)[C@@H]1CCCN1C(=O)N1CCCN1C(=O)[C@@H]1CCCN1C(=O)N1CCCN1C(=O)[C@@H]1CCCN1C(=O)N1CCCN1.Cl	–	0	–	-0.361	-0.181	0	–	–	–	Dose-dependent effect	0.181	–	-0.181	–	-0.903	-0.271	0	–
O=CN1CCCN1C(=O)N1CCC[C@H]1C(=O)N1CCCN1C(=O)N1CCC[C@H]1C(=O)N1CCCN1C(=O)N1CCC[C@H]1C(=O)N1CCCN1C(=O)N1CCC[C@H]1C(=O)N1CCCN1C(=O)N1CCC[C@H]1C(=O)NCCO	inactive	-0.452	–	0.02	0.361	-0.361	–	–	–	Dose-dependent effect	-0.913	–	-0.251	–	0.08	0	-0.361	–
CN1CCCN1C(=O)[C@@H]1CCCN1C(=O)N1CCCN1C(=O)[C@@H]1CCCN1C(=O)N1CCCN1C(=O)[C@@H]1CCCN1C(=O)N1CCCN1C(=O)[C@@H]1CCCN1C(=O)N1CCCN1C(=O)[C@@H]1CCCN1C(=O)N1CCCN1C(=O)[C@@H]1CCCN1C(=O)N1CCCN1C(=O)[C@@H]1CCCN1C(=O)N1CCCN1C(=O)[C@@H]1CCCN1C(=O)N1CCCN1C(=O)OCc1ccccc1	–	–	3.49	–	–	–	-5.68	3.93	25.1	–	–	3.93	–	-6.74	–	–	–	-3.91
CC(C)(C)OC(=O)N1CCC[C@H]1C(=O)N1CCCN1C(=O)N1CCC[C@H]1C(=O)N1CCCN1C(=O)N1CCC[C@H]1C(=O)N1CCCN1C(=O)N1CCC[C@H]1C(=O)N1CCCN1C(=O)OCc1ccccc1	–	0.189	–	0.038	0.227	-0.379	–	–	–	Dose-dependent effect	0.038	–	0	–	0.189	0.227	-0.152	–
Cl.O=C(OCc1ccccc1)N1CCCN1C(=O)[C@@H]1CCCN1C(=O)N1CCCN1C(=O)[C@@H]1CCCN1C(=O)N1CCCN1C(=O)[C@@H]1CCCN1C(=O)N1CCCN1C(=O)[C@@H]1CCCN1	–	–	4.48	–	–	-0.013	-1.33	0.27	23.8	Dose-dependent effect	–	0.27	0.045	34.9	–	–	–	-10.1
CC(C)(C)OC(=O)N1CCC[C@H]1C(=O)N1CCCN1C(=O)N1CCC[C@H]1C(=O)N1CCCN1C(=O)N1CCC[C@H]1C(=O)N1CCCN1C(=O)N1CCC[C@H]1C(=O)N1CCCN1	–	–	3.56	–	–	0.061	-0.655	4.51	28.3	Dose-dependent effect	–	4.51	0.723	7.37	–	–	–	-4.17
